Assay results reported in publication PMC6225502 (Journal of Clinical Oncology, 2018).

How the values were obtained:
[1] = Plasma pharmacokinetics of epacadostat; type: in vivo, human
[2] = patients with advanced cancers; cited from earlier work
[3] = type: in vivo, human
Procedure, shortened: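 Adults with advanced solid tumors took oral epacadostat 25, 50 or 100 mg twice daily with IV pembrolizumab 2 mg/kg every 3 weeks, or 300 mg twice daily with 200 mg every 3 weeks, in 3 + 3 + 3 escalation. Expansion cohorts of up to nine received 50, 100 or 300 mg with 200 mg. DLTs were protocol-specified AEs within the first 6 weeks. RP2D was set by expansion tolerability.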

[4] = Safety and tolerability: treatment-related adverse events; type: in vivo, human
Procedure, shortened: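 Patients receiving ≥1 dose of oral epacadostat twice daily plus IV pembrolizumab every 3 weeks were assessed on day 1 of every cycle, at end of treatment and during follow-up. Liver function tests were run weekly for the first 6 weeks. AEs were graded per CTCAE v4.0 and summarized descriptively.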

IDO1 [5] = assay: Pharmacokinetic-based projected IDO1 inhibition; parameters: species or system human
IDO1 [6] = settings: doses ≥ 100 mg twice per day; ref [1][6]; cited from earlier work
[7] = pembrolizumab monotherapy reference data set; cited from earlier work
[8] = epacadostat 100 mg twice per day + pembrolizumab
[9] = epacadostat 300 mg twice per day + pembrolizumab

NS(=O)(=O)NCCNc1nonc1C(=NO)Nc1ccc(F)c(Br)c1 [Epacadostat]
Dose dependence of plasma exposures (AUC and Cmax) ([1]; 25 to 300 mg twice per day + pembrolizumab): increased in an approximately dose-proportional manner
Time of maximum observed plasma concentration ([1]; across doses): approximately 2 hours
Tolerability of single-agent epacadostat [2]: well tolerated
DLTs observed ([3]; epacadostat 100 mg twice per day + pembrolizumab (15 patients)): grade 3 AST increased/grade 2 ALT increased and grade 2 nervous system disorder occurred in one patient each
Recommended phase II dose (RP2D) of epacadostat ([3]; plus pembrolizumab 200 mg every 3 weeks): 100 mg twice per day
Rate of AEs of special interest [4, 8]: 6%
Rate of grade 3/4 TRAEs [4, 8]: 28%
Rate of treatment-related dose interruptions [4, 8]: 22%
Rate of treatment-related dose reductions [4, 8]: 11%
Rate of AEs of special interest [4, 9]: 30%
Rate of grade 3/4 TRAEs [4, 9]: 35%
Rate of treatment-related dose interruptions [4, 9]: 45%
Rate of treatment-related dose reductions [4, 9]: 35%
Average concentrations at steady state relative to the IC50 associated with optimal target inhibition (IDO1 [5]; all patients who received epacadostat ≥ 100 mg twice per day): exceeded the IC50
Patients who achieved a minimum IDO1 inhibition of ≥ 50% (IDO1 [5]; epacadostat 100 mg twice per day): the majority of patients
Patients projected to have achieved ≥ 50% time-averaged IDO1 inhibition (IDO1 [5]; epacadostat 100 mg twice per day or 300 mg twice per day): all patients
Patients projected to have achieved ≥ 50% time-averaged IDO1 inhibition (IDO1 [5]; steady state, all epacadostat doses): > 90%
Inhibition of IDO1 activity and kynurenine levels (IDO1 [6]): provide optimal inhibition of IDO1 activity and normalization of kynurenine levels

pembrolizumab
Treatment-emergent antipembrolizumab antibody rate [7]: 2.1%
